The source made the active and inactive calls. No cut-off for these calls is given here.
Legend:
[1] = tested on: Hepatocyte growth factor receptor (Homo sapiens), P08581 [M1250T]; assay: Binding affinity to human partial length MET M1250T mutant (D1010 to S1367 residues) expressed in bacterial expression system assessed as residual binding level at 1 uM by Kinomescan method relative to control
Summary of the method: (§1)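 Kinome-wide single-concentration binding screen (KINOMEscan) at 1 μM against a panel of 468 purified kinases and mutants. Read-out is relative binding of each kinase compared with control. Selectivity across the panel was summarised as an S(10) score.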

[2] = biological target: Dual specificity mitogen-activated protein kinase kinase 6 (Homo sapiens) (UniProt P52564); assay: Binding affinity to wild-type human partial length MEK6 (K36 to D334 residues) expressed in bacterial expression system assessed as residual binding level at 1 uM by Kinomescan method relative to control
NCI-H1703 = assay: Induction of apoptosis in human NCI-H1703 cells assessed as cleaved PARP expression level at 0.3 to 10 uM after 72 hrs by Western blot analysis; format: functional, cell-based
Summary of the method: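 Cells exposed to compound or DMSO for the stated periods, then lysed and immunoblotted for PARP and caspase-3 cleavage, with β-actin as loading control. NCI-H1703 stimulation used PDGF AA at 100 ng/mL.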

Rattus norvegicus = assay: Apparent volume of distribution in Sprague-Dawley rat at 10 mg/kg, po; format: ADME, organism-based; settings: in vivo
[3] = tested on: Proto-oncogene tyrosine-protein kinase receptor Ret (Homo sapiens), P07949 [V804M]; assay: Binding affinity to human partial length RET V804M mutant (E713 to D1014 residues) expressed in bacterial expression system assessed as residual binding level at 1 uM by Kinomescan method relative to control; summary of the method: as §1
[4] = biological target: Leucine-rich repeat serine/threonine-protein kinase 2 (Homo sapiens) (UniProt Q5S007); assay: Binding affinity to wild-type human partial length LRRK2 (H970 to E2527 residues) expressed in mammalian expression system assessed as residual binding level at 1 uM by Kinomescan method relative to control
[5] = biological target: 5'-AMP-activated protein kinase catalytic subunit alpha-2 (Homo sapiens) (UniProt P54646); assay: Binding affinity to wild-type human partial length AMPK alpha2 (M1 to E306 residues) expressed in bacterial expression system assessed as residual binding level at 1 uM by Kinomescan method relative to control
Summary of the method: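 Single-concentration KINOMEscan (DiscoverX) binding screen at 1 μM against a panel of 468 purified kinases and mutants. The read-out is binding relative to control.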

[6] = biological target: STE20-like serine/threonine-protein kinase (Homo sapiens) (UniProt Q9H2G2); assay: Binding affinity to wild-type human partial length SLK (S14 to A307 residues) expressed in bacterial expression system assessed as residual binding level at 1 uM by Kinomescan method relative to control
[7] = tested on: Receptor-type tyrosine-protein kinase FLT3 (Homo sapiens), P36888 [R834Q]; assay: Binding affinity to human partial length FLT3 R834Q mutant (V592 to Y969 residues) expressed in mammalian expression system assessed as residual binding level at 1 uM by Kinomescan method relative to control; summary of the method: as §1
[8] = biological target: Tyrosine-protein kinase receptor Tie-1 (Homo sapiens) (UniProt P35590); assay: Binding affinity to wild-type human partial length TIE1 (T819 to A1138 residues) expressed in bacterial expression system assessed as residual binding level at 1 uM by Kinomescan method relative to control
[9] = biological target: cAMP-dependent protein kinase catalytic subunit PRKX (Homo sapiens) (UniProt P51817); assay: Binding affinity to wild-type human partial length PRKX (M1 to F358 residues) expressed in bacterial expression system assessed as residual binding level at 1 uM by Kinomescan method relative to control
Summary of the method: (§2)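 KINOMEscan competition binding against a panel of 468 purified kinases/mutants, compound tested at 1 μM; readout is relative binding activity versus control.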

[10] = biological target: Serine/threonine-protein kinase TAO1 (Homo sapiens) (UniProt Q7L7X3); assay: Binding affinity to wild-type human partial length TAOK1 (M1 to A320 residues) expressed in mammalian expression system assessed as residual binding level at 1 uM by Kinomescan method relative to control
[11] = biological target: Misshapen-like kinase 1 (Homo sapiens) (UniProt Q8N4C8); assay: Binding affinity to wild-type human partial length MINK (M1 to K312 residues) expressed in mammalian expression system assessed as residual binding level at 1 uM by Kinomescan method relative to control
Summary of the method: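 Kinome-wide competition binding screen against a panel of 468 purified kinases/mutants, with the test compound at a single concentration of 1 μM. Read-out is the relative binding activity of each kinase in the presence of compound.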

[12] = biological target: Mitogen-activated protein kinase kinase kinase 13 (Homo sapiens) (UniProt O43283); assay: Binding affinity to wild-type human full length LZK (M1 to W966 residues) expressed in mammalian expression system assessed as residual binding level at 1 uM by Kinomescan method relative to control
Summary of the method: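 Single-concentration (1 μM) competition-binding screen run by KINOMEscan against a panel of 468 purified kinases and mutants. The read-out is the relative binding activity of the test compound to each kinase.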

[13] = biological target: Calcium-dependent protein kinase 1 (Plasmodium falciparum) (UniProt P62344); assay: Binding affinity to wild-type Plasmodium falciparum 3D7 full length CDPK1 (M1 to S524 residues) expressed in mammalian expression system assessed as residual binding level at 1 uM by Kinomescan method relative to control
Summary of the method: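 KINOMEscan competition binding against 468 purified kinases/mutants, test compound at 1 µM; residual binding relative to control.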

[14] = biological target: Uncharacterized serine/threonine-protein kinase SBK3 (Homo sapiens) (UniProt P0C264); assay: Binding affinity to wild-type human partial length SgK110 (L22 to R329 residues) expressed in bacterial expression system assessed as residual binding level at 1 uM by Kinomescan method relative to control; summary of the method: as §2
[15] = biological target: Myosin light chain kinase 2, skeletal/cardiac muscle (Homo sapiens) (UniProt Q9H1R3); assay: Binding affinity to wild-type human partial length MYLK2 (D258 to K570 residues) expressed in bacterial expression system assessed as residual binding level at 1 uM by Kinomescan method relative to control
[16] = biological target: Hormonally up-regulated neu tumor-associated kinase (Homo sapiens) (UniProt P57058); assay: Binding affinity to wild-type human partial length HUNK (A31 to K354 residues) expressed in bacterial expression system assessed as residual binding level at 1 uM by Kinomescan method relative to control
[17] = tested on: Fibroblast growth factor receptor 3 (Homo sapiens), P22607 [G697C]; assay: Binding affinity to human partial length FGFR3 G697C mutant (R442 to S771 residues) expressed in bacterial expression system assessed as residual binding level at 1 uM by Kinomescan method relative to control; summary of the method: as §1
[18] = biological target: SRSF protein kinase 3 (Homo sapiens) (UniProt Q9UPE1); assay: Binding affinity to wild-type human partial length SRPK3 (P41 to P567 residues) expressed in bacterial expression system assessed as residual binding level at 1 uM by Kinomescan method relative to control
[19] = tested on: Serine/threonine-protein kinase B-raf (Homo sapiens), P15056 [V600E]; assay: Binding affinity to human partial length BRAF V600E mutant (S429 to E741 residues) expressed in mammalian expression system assessed as residual binding level at 1 uM by Kinomescan method relative to control; summary of the method: as §1

Sequence of Serine/threonine-protein kinase TAO1 (Homo sapiens) (Q7L7X3 whole entry, the tested form may be a part): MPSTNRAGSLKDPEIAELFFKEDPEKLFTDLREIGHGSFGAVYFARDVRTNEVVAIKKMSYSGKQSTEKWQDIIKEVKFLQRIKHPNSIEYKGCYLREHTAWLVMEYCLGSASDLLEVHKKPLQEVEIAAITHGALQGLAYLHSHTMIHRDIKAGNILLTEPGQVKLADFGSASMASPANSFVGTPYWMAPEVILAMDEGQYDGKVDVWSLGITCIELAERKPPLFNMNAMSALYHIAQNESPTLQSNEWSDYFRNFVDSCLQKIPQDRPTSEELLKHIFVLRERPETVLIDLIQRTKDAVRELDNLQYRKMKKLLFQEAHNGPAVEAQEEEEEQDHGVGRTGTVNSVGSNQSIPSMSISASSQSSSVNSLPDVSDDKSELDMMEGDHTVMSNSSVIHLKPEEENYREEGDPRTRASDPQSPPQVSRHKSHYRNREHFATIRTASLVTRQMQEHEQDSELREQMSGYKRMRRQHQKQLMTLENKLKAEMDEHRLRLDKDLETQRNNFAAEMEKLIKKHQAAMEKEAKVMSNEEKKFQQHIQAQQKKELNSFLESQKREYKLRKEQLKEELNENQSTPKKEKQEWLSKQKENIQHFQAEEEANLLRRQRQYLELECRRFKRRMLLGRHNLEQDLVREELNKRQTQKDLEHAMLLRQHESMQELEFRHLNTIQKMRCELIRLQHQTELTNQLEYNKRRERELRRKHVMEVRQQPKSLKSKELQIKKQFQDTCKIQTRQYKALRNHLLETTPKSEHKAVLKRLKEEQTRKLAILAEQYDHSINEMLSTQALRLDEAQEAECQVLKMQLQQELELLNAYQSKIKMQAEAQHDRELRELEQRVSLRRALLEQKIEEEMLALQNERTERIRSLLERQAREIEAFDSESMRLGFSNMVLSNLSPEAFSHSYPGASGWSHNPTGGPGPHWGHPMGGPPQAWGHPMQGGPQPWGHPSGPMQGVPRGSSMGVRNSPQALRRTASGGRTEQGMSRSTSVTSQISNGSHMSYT
Sequence of SRSF protein kinase 3 (Homo sapiens) (Q9UPE1 whole entry, the tested form may be a part): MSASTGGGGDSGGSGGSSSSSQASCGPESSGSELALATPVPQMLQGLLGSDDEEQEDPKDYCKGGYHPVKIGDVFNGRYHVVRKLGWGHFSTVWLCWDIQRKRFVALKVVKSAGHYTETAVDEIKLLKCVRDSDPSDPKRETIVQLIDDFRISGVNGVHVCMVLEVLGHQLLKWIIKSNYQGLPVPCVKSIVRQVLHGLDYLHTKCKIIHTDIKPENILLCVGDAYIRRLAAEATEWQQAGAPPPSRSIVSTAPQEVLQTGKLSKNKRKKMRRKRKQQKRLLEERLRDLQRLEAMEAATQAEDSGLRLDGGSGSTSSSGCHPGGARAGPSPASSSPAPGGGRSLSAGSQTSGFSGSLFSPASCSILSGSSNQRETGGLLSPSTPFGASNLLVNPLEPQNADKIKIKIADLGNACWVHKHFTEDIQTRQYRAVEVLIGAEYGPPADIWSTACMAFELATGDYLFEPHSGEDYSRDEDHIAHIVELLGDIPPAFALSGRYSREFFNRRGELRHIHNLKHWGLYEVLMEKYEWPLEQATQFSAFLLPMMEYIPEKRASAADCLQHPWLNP
Sequence of Leucine-rich repeat serine/threonine-protein kinase 2 (Homo sapiens) (Q5S007 whole entry, the tested form may be a part): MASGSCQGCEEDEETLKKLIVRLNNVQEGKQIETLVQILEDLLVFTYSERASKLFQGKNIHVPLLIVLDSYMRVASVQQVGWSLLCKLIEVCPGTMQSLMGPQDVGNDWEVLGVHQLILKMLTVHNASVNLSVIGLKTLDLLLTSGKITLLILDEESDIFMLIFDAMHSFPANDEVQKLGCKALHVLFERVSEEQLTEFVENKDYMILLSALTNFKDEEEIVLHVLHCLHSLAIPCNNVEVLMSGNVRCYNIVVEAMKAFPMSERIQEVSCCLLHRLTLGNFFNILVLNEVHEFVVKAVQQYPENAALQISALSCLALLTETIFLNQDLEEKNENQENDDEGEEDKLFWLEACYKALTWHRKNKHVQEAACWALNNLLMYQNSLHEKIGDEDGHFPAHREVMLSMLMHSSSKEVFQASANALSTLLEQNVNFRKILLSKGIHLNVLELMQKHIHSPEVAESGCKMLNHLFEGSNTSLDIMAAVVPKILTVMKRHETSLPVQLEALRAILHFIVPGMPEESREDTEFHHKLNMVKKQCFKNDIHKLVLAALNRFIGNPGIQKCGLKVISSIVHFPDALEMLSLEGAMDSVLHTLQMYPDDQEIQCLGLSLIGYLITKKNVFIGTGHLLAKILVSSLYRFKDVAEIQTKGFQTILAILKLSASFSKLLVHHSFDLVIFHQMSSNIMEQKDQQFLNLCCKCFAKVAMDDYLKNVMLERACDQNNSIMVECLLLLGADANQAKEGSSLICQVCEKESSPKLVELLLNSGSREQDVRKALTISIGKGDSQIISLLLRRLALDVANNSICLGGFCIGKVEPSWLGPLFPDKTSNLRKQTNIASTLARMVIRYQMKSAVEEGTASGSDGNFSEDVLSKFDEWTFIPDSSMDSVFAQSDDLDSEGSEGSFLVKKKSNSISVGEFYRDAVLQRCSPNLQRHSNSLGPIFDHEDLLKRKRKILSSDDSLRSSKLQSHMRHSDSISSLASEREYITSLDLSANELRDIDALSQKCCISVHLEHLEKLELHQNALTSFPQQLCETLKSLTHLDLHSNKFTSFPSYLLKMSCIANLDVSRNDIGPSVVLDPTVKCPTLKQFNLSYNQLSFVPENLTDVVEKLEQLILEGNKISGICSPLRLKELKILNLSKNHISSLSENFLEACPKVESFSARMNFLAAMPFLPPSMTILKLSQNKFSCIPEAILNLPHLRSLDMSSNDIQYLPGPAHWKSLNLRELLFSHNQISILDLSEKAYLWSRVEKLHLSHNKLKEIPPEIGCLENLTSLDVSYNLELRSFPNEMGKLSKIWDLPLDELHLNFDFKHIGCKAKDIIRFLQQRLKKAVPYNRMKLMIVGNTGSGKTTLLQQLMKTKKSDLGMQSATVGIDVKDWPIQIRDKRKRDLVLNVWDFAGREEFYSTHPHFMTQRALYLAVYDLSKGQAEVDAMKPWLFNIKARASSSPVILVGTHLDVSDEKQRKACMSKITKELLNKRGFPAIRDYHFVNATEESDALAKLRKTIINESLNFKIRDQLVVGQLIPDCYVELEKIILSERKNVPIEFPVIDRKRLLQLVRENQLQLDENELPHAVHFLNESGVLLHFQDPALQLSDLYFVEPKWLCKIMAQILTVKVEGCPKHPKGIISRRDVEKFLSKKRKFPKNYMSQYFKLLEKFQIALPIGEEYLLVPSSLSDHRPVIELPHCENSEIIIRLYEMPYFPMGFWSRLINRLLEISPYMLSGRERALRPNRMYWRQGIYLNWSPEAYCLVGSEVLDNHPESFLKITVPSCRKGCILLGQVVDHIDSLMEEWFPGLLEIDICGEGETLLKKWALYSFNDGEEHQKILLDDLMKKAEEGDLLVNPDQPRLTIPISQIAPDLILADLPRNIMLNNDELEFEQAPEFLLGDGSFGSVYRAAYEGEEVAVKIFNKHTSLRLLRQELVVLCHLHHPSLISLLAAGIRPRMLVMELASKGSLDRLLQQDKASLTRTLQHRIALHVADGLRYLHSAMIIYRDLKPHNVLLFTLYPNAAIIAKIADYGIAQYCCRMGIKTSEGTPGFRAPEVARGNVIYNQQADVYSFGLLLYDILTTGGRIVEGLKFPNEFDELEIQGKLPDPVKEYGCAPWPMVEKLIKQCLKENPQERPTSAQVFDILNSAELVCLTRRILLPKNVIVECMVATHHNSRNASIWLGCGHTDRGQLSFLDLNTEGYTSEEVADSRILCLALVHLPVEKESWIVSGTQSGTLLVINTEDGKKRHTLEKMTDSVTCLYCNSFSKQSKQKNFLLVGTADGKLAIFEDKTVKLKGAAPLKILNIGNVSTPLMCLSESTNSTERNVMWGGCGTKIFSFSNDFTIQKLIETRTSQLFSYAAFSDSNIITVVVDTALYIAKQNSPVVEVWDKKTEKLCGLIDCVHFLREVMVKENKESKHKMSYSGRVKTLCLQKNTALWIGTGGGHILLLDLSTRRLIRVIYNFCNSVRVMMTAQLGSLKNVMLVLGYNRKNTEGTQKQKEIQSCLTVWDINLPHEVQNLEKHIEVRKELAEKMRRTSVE
Sequence of cAMP-dependent protein kinase catalytic subunit PRKX (Homo sapiens) (P51817 whole entry, the tested form may be a part): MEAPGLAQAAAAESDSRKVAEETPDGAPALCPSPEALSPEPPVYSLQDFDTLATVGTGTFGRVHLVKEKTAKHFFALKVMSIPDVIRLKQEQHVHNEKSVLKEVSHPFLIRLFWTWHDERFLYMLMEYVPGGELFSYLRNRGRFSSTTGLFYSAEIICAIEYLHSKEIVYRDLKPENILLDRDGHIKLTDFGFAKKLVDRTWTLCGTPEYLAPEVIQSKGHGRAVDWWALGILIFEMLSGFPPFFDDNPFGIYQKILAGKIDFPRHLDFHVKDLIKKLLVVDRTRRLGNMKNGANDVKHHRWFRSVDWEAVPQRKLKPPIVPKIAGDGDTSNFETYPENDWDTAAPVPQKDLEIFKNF
Sequence of Uncharacterized serine/threonine-protein kinase SBK3 (Homo sapiens) (P0C264 whole entry, the tested form may be a part): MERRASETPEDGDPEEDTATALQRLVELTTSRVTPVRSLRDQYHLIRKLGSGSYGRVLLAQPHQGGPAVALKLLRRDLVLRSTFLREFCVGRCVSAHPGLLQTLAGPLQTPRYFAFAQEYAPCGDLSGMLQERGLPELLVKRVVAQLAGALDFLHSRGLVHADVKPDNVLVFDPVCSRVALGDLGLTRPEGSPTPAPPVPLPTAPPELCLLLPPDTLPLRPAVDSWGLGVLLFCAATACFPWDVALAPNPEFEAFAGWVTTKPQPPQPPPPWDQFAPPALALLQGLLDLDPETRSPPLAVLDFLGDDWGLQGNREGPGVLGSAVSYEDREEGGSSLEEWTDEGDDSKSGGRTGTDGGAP

Structure (SMILES): Cc1ccc(NC(=O)c2ccc(CN(CCN(C)C)C(=O)c3cccnc3)cc2)cc1Nc1nccc(-c2cccnc2)n1
- Activity [1]: 86%
- Activity [2]: 100%
- Activity (NCI-H1703): inactive
- Vz (Rattus norvegicus): 256.181 L/kg
- Activity [3]: 96%
- Activity [4]: 100%
- Activity [5]: 100%
- Activity [6]: 100%
- Activity [7]: 90%
- Activity [8]: 93%
- Activity [9]: 92%
- Activity [10]: 100%
- Activity [11]: 75%
- Activity [12]: 100%
- Activity [13]: 82%
- Activity [14]: 72%
- Activity [15]: 100%
- Activity [16]: 90%
- Activity [17]: 100%
- Activity [18]: 85%
- Activity [19]: 49%

Source: ChEMBL document CHEMBL4229344 (Eur J Med Chem, 2018)
